A selection: hits, their analogues and other compounds. The true share with any hit is near 2.3%.
V1R ag counter = activates human V1a receptor in oxytocin agonist counter-screen; P37288; CHO-V1R cells, Fluo-8 calcium fluorescence, agonist mode; 0% DMSO, 100% 3 nM vasopressin; activation, % at 3 µM; 320,000 compounds, 0.25% hits; AID 2797;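 active = activation above the mean activation of all tested compounds plus 3 SD, per screening run, cut at about 20% in these data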;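 note: signal is peak over basal fluorescence ratio across a 100 second FLIPR read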
OXTR potentiate = human OXTR potentiation; activation, % at 3 µM; 320,000 compounds, 0.061% hits; P30559; AID 2445; CHO-OTR cells, Fluo-8 calcium fluorescence, potentiator mode; 0% = oxytocin EC15, 100% = EC100;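 active = activation above that plate's cutoff, the mean activation of tested compounds plus 3 SD, cut at about 6.6% in these data, passing the limit was not always enough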;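 note: 100% uses oxytocin at 75 nM as the full agonist control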
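Dosing: Single dose, 3.0 µM nominal final compound concentration | Material: Human OTR in CHO cells | Technique: Kinetic Fluo-8 calcium fluorescence | Benchmarks: EC15 oxytocin alone as 0%, 75 nM oxytocin as 100% | Probe or stimulus: Oxytocin at about EC15, sub-maximal agonist stimulus | Incubation: Compound 6 min at room temperature before oxytocin, 100 s read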
TAAR1 agonist = human TAAR1 agonism; Q96RJ0; activation, % at 3 µM; CHO RD-HGA16 TAAR1, Fluo-8 calcium fluorescence; vehicle wells 0%, saturating PEA agonist 100%; 360,000 compounds, 0.99% hits;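 active = activation above the mean activation of all test compounds in the run plus 3 SD, cut at about 38% in these data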
Target sequence (Q96RJ0 whole entry, looked up): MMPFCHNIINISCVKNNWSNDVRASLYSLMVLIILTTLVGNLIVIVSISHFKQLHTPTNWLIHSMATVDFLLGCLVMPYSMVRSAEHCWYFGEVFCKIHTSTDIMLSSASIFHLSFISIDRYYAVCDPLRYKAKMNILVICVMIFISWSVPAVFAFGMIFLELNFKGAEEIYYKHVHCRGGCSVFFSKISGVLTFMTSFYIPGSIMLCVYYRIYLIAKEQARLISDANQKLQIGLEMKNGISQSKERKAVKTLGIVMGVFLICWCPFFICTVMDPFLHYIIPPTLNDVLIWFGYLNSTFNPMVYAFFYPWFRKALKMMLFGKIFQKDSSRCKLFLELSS
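Repeats: no replicates (n 1) | Material: CHO-derived RD-HGA16 cells with stable Gα16 and human TAAR1 | Technique: Kinetic Fluo-8 calcium fluorescence | Schedule: 17-24 h seeding, 75 min 37 °C dye, 30 min RT | Evaluation: % activation from peak over basal fluorescence ratio, DMSO-to-PEA scaled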
TAAR1 antagonist = human TAAR1 antagonism. inhibition, % at 3 µM. 360,000 compounds, 1.5% hits. Q96RJ0. CHO RD-HGA16 TAAR1, Fluo-8 calcium fluorescence, antagonist;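 active = inhibition above a per-plate cutoff, the mean inhibition of test compounds on that plate plus 3 SD, cut at about 49% in these data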;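 note: 0% = DMSO plus EC80 beta-PEA response and 100% = DMSO alone without agonist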
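System: CHO RD-HGA16 cells bearing hTAAR1. Reagent: EC80 β-phenethylamine stimulus. Schedule: seeding 17-24 h prior, 75-min 37 °C, 30-min RT dye loading. Signal: Fluo-8 intracellular calcium dye fluorescence, real-time kinetic reads. Read-out: % inhibition from peak post-agonist over basal fluorescence ratio. Benchmarks: vehicle wells and EC80 agonist wells. Replicates: n of 1.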
OXTR agonist = agonists of human oxytocin receptor; P30559; CHO-OTR cells, Fluo-8 calcium fluorescence; normalized: DMSO 0%, oxytocin 100%; activation, % at 3 µM; 320,000 compounds, 0.32% hits; AID 2435;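 active = activation above the mean of all tested compounds plus 3 SD, cutoff set per screening run, cut at about 20% in these data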;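 note: peak over basal fluorescence ratio from a 100 s FLIPR kinetic read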
TAAR1 nonsel count = counter-screen for TAAR1 antagonists: nonselective antagonists. shares compounds with TAAR1 antagonist. counterscreen cell line, calcium fluorescence, antagonist mode. 2,400 compounds, 77% hits. AID 651780. inhibition, % at 3 µM; in the data active = inhibition above about 22%;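 note: CHO-Ga16 host cells stimulated with ATP at an EC80 level; 0% = agonist EC80 plus vehicle and 100% = vehicle without agonist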
TAAR1 ant conf = confirmation of human TAAR1 antagonists | shares compounds with TAAR1 antagonist | AID 651785 | TAAR1-expressing cells, fluorescence antagonist read-out | 2,400 compounds, 40% hits | inhibition, % at 3 µM; in the data active = inhibition above about 49%;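 note: CHO-Ga16 host cells challenged with agonist PEA near its EC80; 0% = agonist at EC80 plus vehicle and 100% = vehicle with no agonist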
Ga16 ag counter = nonselective Ga16 agonism, counter-screen; activation, % at 3 µM; Ga16-expressing cells, calcium fluorescence, agonist counterscreen; shares compounds with TAAR1 antagonist; 2,400 compounds, 18% hits; in the data active = activation above about 12%;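 note: 0% = vehicle wells and 100% = saturating stimulus response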
TAAR1 ag count = TAAR1 agonism, antagonist counter-screen; shares compounds with TAAR1 antagonist; hTAAR1 cell line, fluorescence activation, agonist mode; activation, % at 3 µM; 2,400 compounds, 2% hits; AID 651955; in the data active = activation above about 37%;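 note: CHO cells stably expressing TAAR1 with calcium dye readout; 0% = DMSO vehicle and 100% = full agonist response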
Numbers without * were called inactive; . = not tested or not shown.

SMILES	V1R ag counter	OXTR potentiate	TAAR1 agonist	TAAR1 antagonist	OXTR agonist	TAAR1 nonsel count	TAAR1 ant conf	Ga16 ag counter	TAAR1 ag count
COC(=O)CNC(c1ccccc1)c1cc(Cl)ccc1NC(=O)c1cccc(Cl)c1 (stereo not given)	2	-7	-1	87*	-2	11	34	2	6
COc1ccc(C2=CC(=O)C[C@H](c3ccc(F)cc3)C2)cc1OC	-1	-6	4	92*	-1	16	51*	0	-3
O=C1c2ccccc2C(c2nnnn2Cc2ccccc2)N1CCc1ccc(O)cc1 (stereo not given)	.	.	14	67*	.	28*	53*	9	12
Cc1ccc(NC(=O)C(C)c2ccc(-c3ccccc3)c(F)c2)c(C)c1 (stereo not given)	1	-12	19	54*	0	18	22	3	4
O=C(NCc1ccc(F)cc1)C(c1ccccc1)N(C(=O)c1csnn1)c1ccccc1 (stereo not given)	5	-4	21	59*	4	29*	59*	19*	22
COc1ccc2nc(NC(=O)C3CCN(S(=O)(=O)c4cccc5nsnc45)CC3)sc2c1	8	-8	22	61*	10	34*	56*	11	11
CCCCN(C(C)=O)c1ccc2c(c1)C1CC2CCN1C(=O)OCc1ccccc1 (stereo not given)	.	.	1	18	.	.	.	.	.
C=Cc1cc2c(cc1O)CCC1C2CCC2(C)C(O)CCC12 (stereo not given)	.	.	8	58*	.	23*	44	9	7
CC(=O)N1CCCc2cc(S(=O)(=O)N3CCCC(C(=O)N4CCN(c5ccccc5)CC4)C3)ccc21 (stereo not given)	8	-23	11	33	11	.	.	.	.
CN(CCOc1ccc(Cl)cc1)C(=O)c1cc(S(=O)(=O)N2CCOCC2)ccc1N1CCCC1	3	-9	17	67*	0	21	35	7	5
CCOC(=O)N1CCN(C(=O)CSc2nc3c([nH]c4ccccc43)c(=O)n2CCOC)CC1	0	-7	11	55*	-1	28*	43	5	3
COc1ccc(OC)c(S(=O)(=O)N2CCN(C(=O)c3ccco3)CC2)c1	0	-17	3	-11	-1	.	.	.	.
CCSC1=C(C#N)C(c2ccccc2Cl)C(C(=O)c2cccs2)C(O)(C(F)(F)F)N1 (stereo not given)	2	-22	0	-11	0	.	.	.	.
O=[N+]([O-])c1ccccc1CNCCCCO	0	-3	10	-7	0	.	.	.	.
CN(C1CCCCC1)S(=O)(=O)c1ccc(NC(=O)c2ccc(Br)o2)cc1	1	-17	15	63*	-2	23*	44	7	10
O=C(NCc1ccccc1)C(c1ccccc1)N(C(=O)c1csnn1)c1ccccc1 (stereo not given)	0	-17	11	62*	-1	27*	49*	7	5
O=C(N[C@H](C(=O)N1CCC[C@H]1C(=O)NCCc1ccccc1Cl)c1ccccc1)c1ccc(Cl)c(Cl)c1	.	.	4	44	.	.	.	.	.
CCc1nc(SCC(=O)Nc2cccc3ccccc23)[nH]c(=O)c1C	0	-7	0	-11	-1	.	.	.	.
O=c1cc(-c2cccc(Cl)c2)oc2cccc(O)c12	0	-3	3	-5	0	.	.	.	.
COC(=O)C1(CC2CC(c3cccc(Br)c3)=NO2)CCN(C(=O)OC(C)(C)C)CC1 (stereo not given)	3	-14	12	71*	-2	29*	64*	5	7
CCC(=O)Nc1cccc(-c2nnc(-c3cccc(NC(=O)CC)c3)o2)c1	2	-10	21	56*	1	22*	43	7	9
O=[N+]([O-])c1cccc(-c2ccc(/C=N/Nc3nc(N4CCCCC4)nc(N4CCCCC4)n3)o2)c1	1	-6	6	52*	0	19	35	4	6
CC(C)Cc1n[nH]c(=O)c2c1nnn2Cc1ccccc1F	0	-4	6	-10	0	.	.	.	.
CN(C)CCN(C(=O)/C=C/c1cccs1)c1nc2c(F)cc(F)cc2s1	0	-7	32	56*	0	15	16	4	9
CCOC(=O)c1c(C)[nH]c(C)c1C(=O)COC(=O)/C=C/c1ccc(OC(F)F)cc1	3	-10	6	52*	3	34*	40	7	2
SMILES	V1R ag counter	OXTR potentiate	TAAR1 agonist	TAAR1 antagonist	OXTR agonist	TAAR1 nonsel count	TAAR1 ant conf	Ga16 ag counter	TAAR1 ag count
O=C(Nc1ccc(F)c(Cl)c1)Nc1ccc(Cl)cn1	0	-14	7	28	0	.	.	.	.
O=C(Nc1ccc(Cl)cc1)N(Cc1cccs1)Cc1cccs1	4	-16	14	71*	-1	29*	45	5	1
COc1cc(NC(=O)c2cc([N+](=O)[O-])ccc2NC(=O)CNC2CCCCC2C)cc(OC)c1 (stereo not given)	-1	-7	-1	39	-2	.	.	.	.
COc1ccccc1NC(=O)Cc1csc(NC(=S)Nc2ccc(C)cc2)n1	3	-22	11	27	3	.	.	.	.
Oc1ccc(N=Nc2ccc3c(c2)OCCO3)c2cccnc12	-1	-6	26	83*	2	32*	31	3	8
COc1ccc(C)cc1NC(=O)COC(=O)C1CC1	0	-14	0	-2	0	.	.	.	.
CC(=O)Nc1ccc(S(=O)(=O)NCC(=O)OCC(=O)NCc2ccco2)cc1	0	-2	-2	100*	0	2	2	1	2
COc1ccc(-c2cc(C(=O)Nc3c(C)n(C)n(-c4ccccc4)c3=O)c3ccccc3n2)c(OC)c1	-1	-4	8	53*	-2	26*	37	7	11

High-throughput results: PubChem BioAssay, The Scripps Research Institute Molecular Screening Center
